In ChEMBL document CHEMBL1131301, “Tyrosine kinase inhibitors. 14. Structure-activity relationships for methylamino-substituted derivatives of 4-[(3-bromophenyl)amino]-6-(methylamino)-pyrido[3,4-d]pyrimidine (PD 158780), a potent and specific inhibitor of the tyrosine kinase activity of receptors for the EGF family of growth factors” (J Med Chem, 1998):
In brackets after ≈: the same amount, converted by molar mass. Blank lines part the entries; values can stand above or below the compound they belong to.

Experiments:
[1] = biological target: T1, Epidermal growth factor receptor (Homo sapiens, UniProt P00533); assay: Inhibition of autophosphorylation of epidermal growth factor receptor in A431 cells in culture
T1 sequence (P00533 whole entry): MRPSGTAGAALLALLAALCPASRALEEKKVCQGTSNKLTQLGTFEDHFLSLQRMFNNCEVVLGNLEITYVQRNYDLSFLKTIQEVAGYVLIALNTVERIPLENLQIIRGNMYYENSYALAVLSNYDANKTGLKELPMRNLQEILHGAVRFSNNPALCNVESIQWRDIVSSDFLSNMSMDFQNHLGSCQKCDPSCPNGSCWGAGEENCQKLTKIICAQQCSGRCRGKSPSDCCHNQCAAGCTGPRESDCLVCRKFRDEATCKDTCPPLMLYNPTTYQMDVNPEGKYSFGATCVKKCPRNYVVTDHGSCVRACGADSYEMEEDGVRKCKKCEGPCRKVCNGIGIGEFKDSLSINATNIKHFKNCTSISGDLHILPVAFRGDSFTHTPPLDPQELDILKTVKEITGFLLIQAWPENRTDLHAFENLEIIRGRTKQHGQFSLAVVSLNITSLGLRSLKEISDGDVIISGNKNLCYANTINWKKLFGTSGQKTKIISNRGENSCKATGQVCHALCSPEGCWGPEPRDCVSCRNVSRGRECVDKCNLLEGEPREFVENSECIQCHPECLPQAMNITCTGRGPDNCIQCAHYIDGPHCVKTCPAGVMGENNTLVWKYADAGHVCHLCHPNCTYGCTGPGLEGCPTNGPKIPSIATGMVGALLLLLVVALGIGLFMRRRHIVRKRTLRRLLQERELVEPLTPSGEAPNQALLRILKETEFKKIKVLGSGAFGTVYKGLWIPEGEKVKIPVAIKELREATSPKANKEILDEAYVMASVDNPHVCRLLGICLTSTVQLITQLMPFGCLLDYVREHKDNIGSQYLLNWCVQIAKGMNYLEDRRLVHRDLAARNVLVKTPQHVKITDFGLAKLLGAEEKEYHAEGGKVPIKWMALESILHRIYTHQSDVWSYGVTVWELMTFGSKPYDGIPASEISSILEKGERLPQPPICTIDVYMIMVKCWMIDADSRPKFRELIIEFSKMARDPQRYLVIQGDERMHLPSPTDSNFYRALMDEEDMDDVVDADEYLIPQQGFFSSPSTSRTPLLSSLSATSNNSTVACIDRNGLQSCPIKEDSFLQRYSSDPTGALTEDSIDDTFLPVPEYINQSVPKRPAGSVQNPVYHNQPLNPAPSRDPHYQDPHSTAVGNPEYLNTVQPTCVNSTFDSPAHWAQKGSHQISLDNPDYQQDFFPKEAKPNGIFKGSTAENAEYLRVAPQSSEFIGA

[2] = Aqueous solubility ([…] degree C); type: physicochemical; conditions: water; read-out: S
[3] = biological target: T1, Epidermal growth factor receptor; assay: Inhibit of phosphorylation of a tyrosine/glutamic acid copolymer by epidermal growth factor receptor prepared from human A431 carcinoma cell vesicles by immunoaffinity chromatography.
[4] = biological target: T1, Epidermal growth factor receptor; assay: Inhibition of EGF-dependent autophosphorylation of EGF-R in A431 cells
[5] = biological target: T1, Epidermal growth factor receptor; assay: (§1) Inhibition of tyrosine/glutamic acid copolymer phosphorylation by epidermal growth factor receptor prepared of human A431
[6] = biological target: T1, Epidermal growth factor receptor; assay: as §1; remark: listed apart in the source
[7] = biological target: Fibroblast growth factor receptor (Homo sapiens, UniProt P22607+P11362+P22455+P21802); assay: Inhibition of fibroblast growth factor receptor(FGFR); type: functional
Insulin receptor = Insulin receptor (Homo sapiens, UniProt P06213); assay: Inhibition of insulin receptor(IR); type: functional
Insulin receptor, sequence (P06213 28-758 limits assumed): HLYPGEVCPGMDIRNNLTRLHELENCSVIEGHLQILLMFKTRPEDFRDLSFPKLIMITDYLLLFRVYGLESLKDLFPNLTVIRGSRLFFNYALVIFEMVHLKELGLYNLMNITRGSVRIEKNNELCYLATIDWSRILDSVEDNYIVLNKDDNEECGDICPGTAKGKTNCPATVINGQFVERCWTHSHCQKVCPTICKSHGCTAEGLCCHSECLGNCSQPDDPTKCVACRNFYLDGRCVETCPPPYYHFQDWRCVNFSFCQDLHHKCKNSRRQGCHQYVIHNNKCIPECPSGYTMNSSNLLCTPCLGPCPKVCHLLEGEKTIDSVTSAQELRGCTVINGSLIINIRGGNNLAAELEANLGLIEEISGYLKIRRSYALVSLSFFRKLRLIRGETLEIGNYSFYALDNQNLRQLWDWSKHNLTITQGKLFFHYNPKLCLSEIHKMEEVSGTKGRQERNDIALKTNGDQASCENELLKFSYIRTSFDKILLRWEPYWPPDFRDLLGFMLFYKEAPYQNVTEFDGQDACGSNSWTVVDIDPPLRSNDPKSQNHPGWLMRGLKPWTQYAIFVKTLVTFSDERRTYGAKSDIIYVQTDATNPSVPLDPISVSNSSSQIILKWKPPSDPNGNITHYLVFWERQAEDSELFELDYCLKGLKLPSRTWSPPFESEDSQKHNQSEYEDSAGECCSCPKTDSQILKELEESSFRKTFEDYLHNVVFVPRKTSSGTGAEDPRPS
Insulin receptor, sequence (P06213 763-1382 limits assumed): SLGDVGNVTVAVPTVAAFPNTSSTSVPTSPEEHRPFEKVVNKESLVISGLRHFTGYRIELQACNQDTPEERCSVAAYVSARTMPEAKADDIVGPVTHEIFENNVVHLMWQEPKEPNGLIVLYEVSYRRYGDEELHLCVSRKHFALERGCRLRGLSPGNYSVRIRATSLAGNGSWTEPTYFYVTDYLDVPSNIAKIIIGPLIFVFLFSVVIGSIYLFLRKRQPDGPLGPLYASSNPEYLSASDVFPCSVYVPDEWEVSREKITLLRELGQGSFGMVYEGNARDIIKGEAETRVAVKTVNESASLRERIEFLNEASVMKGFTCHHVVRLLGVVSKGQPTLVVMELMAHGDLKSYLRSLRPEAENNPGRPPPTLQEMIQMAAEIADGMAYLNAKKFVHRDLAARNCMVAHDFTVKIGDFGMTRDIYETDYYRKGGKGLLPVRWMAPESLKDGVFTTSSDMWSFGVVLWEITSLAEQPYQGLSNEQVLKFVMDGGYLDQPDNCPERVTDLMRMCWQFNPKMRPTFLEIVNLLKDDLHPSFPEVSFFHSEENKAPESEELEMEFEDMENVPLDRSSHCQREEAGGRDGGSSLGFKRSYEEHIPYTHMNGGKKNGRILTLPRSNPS

[8] = biological target: Receptor tyrosine-protein kinase erbB-2 (Homo sapiens, UniProt P04626); assay: Inhibition of heregulin-dependent autophosphorylation of ErbB2 receptor in MDA-MB-453 cells; type: functional, cell-based
Receptor tyrosine-protein kinase erbB-2, sequence (P04626 whole entry, the tested form may be a part): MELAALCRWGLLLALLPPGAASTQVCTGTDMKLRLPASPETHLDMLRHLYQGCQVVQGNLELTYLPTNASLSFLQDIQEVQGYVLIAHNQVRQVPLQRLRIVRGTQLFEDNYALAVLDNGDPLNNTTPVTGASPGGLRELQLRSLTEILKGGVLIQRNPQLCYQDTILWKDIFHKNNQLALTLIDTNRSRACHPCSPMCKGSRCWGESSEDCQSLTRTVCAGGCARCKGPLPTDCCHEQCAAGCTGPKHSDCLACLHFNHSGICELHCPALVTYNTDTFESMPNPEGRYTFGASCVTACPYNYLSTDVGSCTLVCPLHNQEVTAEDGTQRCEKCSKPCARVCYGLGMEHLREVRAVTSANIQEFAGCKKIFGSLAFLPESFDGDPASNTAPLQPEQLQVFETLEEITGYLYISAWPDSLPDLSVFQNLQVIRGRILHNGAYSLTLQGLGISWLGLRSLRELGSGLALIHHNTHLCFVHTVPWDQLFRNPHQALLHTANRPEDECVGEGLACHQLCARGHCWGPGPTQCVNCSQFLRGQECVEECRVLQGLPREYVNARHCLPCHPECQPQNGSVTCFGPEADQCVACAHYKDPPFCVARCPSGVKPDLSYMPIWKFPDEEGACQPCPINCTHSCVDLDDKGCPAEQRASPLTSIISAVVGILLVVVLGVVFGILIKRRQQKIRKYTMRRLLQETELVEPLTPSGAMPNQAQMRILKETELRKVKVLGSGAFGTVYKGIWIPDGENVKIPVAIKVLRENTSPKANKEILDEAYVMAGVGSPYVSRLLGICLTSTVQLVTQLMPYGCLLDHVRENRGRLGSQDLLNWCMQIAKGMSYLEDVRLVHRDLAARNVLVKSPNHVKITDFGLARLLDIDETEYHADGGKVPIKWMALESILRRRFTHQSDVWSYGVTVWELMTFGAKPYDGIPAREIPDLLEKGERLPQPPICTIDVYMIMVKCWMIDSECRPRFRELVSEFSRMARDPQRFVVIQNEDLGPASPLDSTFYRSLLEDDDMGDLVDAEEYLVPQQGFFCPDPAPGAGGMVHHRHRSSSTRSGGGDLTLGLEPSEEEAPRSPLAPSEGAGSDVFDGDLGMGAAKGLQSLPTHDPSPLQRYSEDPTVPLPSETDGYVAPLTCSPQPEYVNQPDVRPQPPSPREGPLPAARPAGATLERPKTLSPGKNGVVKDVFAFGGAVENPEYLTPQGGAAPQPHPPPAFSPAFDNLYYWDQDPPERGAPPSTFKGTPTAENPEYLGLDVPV

Mus musculus [9] = assay: Difference in days for treated (T) and control (C) EGFR tumor fragments to reach 750 mg in mice at 200 mg/kg peroral dose, administration days 1-15; type: functional; conditions: route oral
Mus musculus [10] = assay: Difference in days for treated (T) and control (C) EGFR tumor fragments to reach 750 mg in mice at 25 mg/kg ip dose, administration days 1-15; type: functional; conditions: route intraperitoneal
MCF7 [11] = assay: Difference in days for treated (T) and control (C) MCF-7 tumor fragments to reach 750 mg in mice at 25 mg/kg ip dose, administration days 1-15; type: functional; conditions: route intraperitoneal
A-431 [12] = assay: Ratio of treated and control A431 median tumor mass*100% in mice at 25 mg/kg peroral dose, days 7-21 administration; type: functional; conditions: route intraperitoneal, in the assay text read “intraperitoneal” for “peroral”
How it was run: (§2)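 Nude mice (NCr nu/nu, 18-22 g) were randomized and implanted sc with tumor fragments in the right axilla on day 0. Tumor lines were A431 epidermoid, NIH 3T3 fibroblasts transfected with human EGFR, and MCF-7 breast. Dosing was ip or oral, by average cage weight, with 6 mice/dose group. Vehicle was 6% dimethylacetamide/94% 50 mM sodium lactate pH 4.0 (suspension), or isethionate salt in water.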

Mus musculus [13] = assay: Ratio of treated and control EGFR median tumor mass*100% in mice at 200 mg/kg peroral dose, days 1-15 administration; type: functional; conditions: route oral; how it was run: as §2
Mus musculus [14] = assay: Ratio of treated and control EGFR median tumor mass*100% in mice at 25 mg/kg ip dose, days 1-15 administration; type: functional; conditions: route intraperitoneal; how it was run: as §2
MCF7 [15] = assay: Ratio of treated and control MCF-7 median tumor mass*100% in mice at 25 mg/kg ip dose, days 1-15 administration; type: functional; conditions: route intraperitoneal; how it was run: as §2
Mus musculus [16] = assay: Net reduction in EGFR tumor burden between the first and last treatments in mice at 25 mg/kg ip dose, days 1-15 administration; type: functional; conditions: route intraperitoneal
How it was run: (§3)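 NCr nu/nu nude mice (18-22 g) were randomized and implanted sc with A431 epidermoid, human-EGFR-transfected NIH 3T3 fibroblast, or MCF-7 breast tumor fragments in the right axilla on day 0. Dosing was ip or oral, by average cage weight, with 6 mice per dose group. Log net cell kill is the net reduction in tumor burden between the first and last treatments.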

MCF7 [17] = assay: Net reduction in MCF-7 tumor burden between the first and last treatments in mice at 25 mg/kg ip dose, days 1-15 administration; type: functional; conditions: route intraperitoneal; how it was run: as §3
MCF7 [18] = assay: Weight change in MCF-7 tumor bearing mice at 25 mg/kg ip dose, days 1-15 administration; type: functional; conditions: route intraperitoneal
A-431 [19] = assay: Weight change in A431 tumor bearing mice at 25 mg/kg ip dose, days 7-21 administration; type: functional; conditions: route intraperitoneal
Mus musculus [20] = assay: Weight change of EGFR tumor bearing mice at 200 mg/kg peroral dose, days 1-15 administration; type: functional, organism-based; design: dose 200 mg/kg
Mus musculus [21] = assay: Weight change of EGFR tumor bearing mice at 25 mg/kg ip dose, days 1-15 administration; type: functional; conditions: route intraperitoneal
[22] = Inhibition of Platelet-derived growth factor receptor (PDGFR); type: functional
[23] = biological target: Proto-oncogene tyrosine-protein kinase Src (Homo sapiens, UniProt P12931); assay: Inhibition of c-Src tyrosine kinase; type: functional
Proto-oncogene tyrosine-protein kinase Src, sequence (P12931 2-536 limits assumed): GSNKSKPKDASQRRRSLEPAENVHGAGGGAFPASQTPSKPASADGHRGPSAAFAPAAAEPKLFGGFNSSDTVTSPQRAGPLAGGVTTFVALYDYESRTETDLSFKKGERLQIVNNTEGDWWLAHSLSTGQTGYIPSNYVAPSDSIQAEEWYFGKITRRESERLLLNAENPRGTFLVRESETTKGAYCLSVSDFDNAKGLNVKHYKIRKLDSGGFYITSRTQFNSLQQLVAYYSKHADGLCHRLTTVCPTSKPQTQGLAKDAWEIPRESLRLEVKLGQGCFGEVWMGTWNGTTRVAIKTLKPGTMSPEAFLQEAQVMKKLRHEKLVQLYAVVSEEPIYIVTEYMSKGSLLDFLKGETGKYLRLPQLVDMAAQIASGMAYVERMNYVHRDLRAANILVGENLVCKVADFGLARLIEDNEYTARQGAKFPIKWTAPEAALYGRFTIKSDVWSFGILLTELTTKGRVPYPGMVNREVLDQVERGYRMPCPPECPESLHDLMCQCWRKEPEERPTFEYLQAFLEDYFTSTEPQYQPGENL

Mus musculus [24] = assay: Log net cell kill of A431 tumor bearing mice at 25 mg/kg intraperitoneal dose, days 7-21 administration
A-431 [25] = assay: Difference in days for treated (T) and control (C) A431 tumor fragments to reach 750 mg in mice at 25 mg/kg intraperitoneal dose, administration days 7-21

Compound: CCN(CC)CC(O)CNc1cc2c(Nc3cccc(Br)c3)ncnc2cn1 (configuration not stated)
IC50 [4]: 28 nM
IC50 [1]: 28 nM
solubility [2]: 36 mM (≈ 16 mg/mL)
IC50 [5]: 4.6 nM
IC50 [6]: 4.6 nM
IC50 [7]: > 50 µM
IC50 (Insulin receptor): > 50 µM
IC50 [8]: 1100 nM
T-C (Mus musculus [9]): 0 days
T-C (Mus musculus [10]): 5 days
T-C (MCF7 [11]): 3.3 days
T/C (A-431 [12]): 62%
T/C (Mus musculus [13]): 94%
T/C (Mus musculus [14]): 44%
T/C (MCF7 [15]): 77%
Net cell kill (Mus musculus [16]): -0.9 log10
Net cell kill (MCF7 [17]): -0.6 log10
Weight change (MCF7 [18]): -0.3 g
Weight change (A-431 [19]): -0.7 g
Weight change (Mus musculus [20]): Weight gain
Weight change (Mus musculus [21]): -0.9 g
IC50 [22]: > 50 µM
IC50 [23]: > 50 µM
Log net cell kill (Mus musculus [24]): -0.5 log10
T-C (A-431 [25]): 5 days

Compound: Cc1cccc(Nc2ncnc3cnc(N)cc23)c1
solubility [2]: 0.4 mM (≈ 0.101 mg/mL)
IC50 [3]: 3.1 nM

Compound: Cc1nc(Nc2cccc(Br)c2)c2cc(NCCN3CCOCC3)ncc2n1
IC50 [3]: 117 nM

Compound: CN(C)CCCNc1cc2c(Nc3cccc(Br)c3)ncnc2cn1
IC50 [1]: 16 nM
solubility [2]: 30 mM (≈ 12 mg/mL)
IC50 [3]: 1.2 nM

Other lines, results leading:

IC50 [1]: 230 nM
solubility [2]: 20 mM (≈ 9.23 mg/mL)
IC50 [3]: 0.35 nM
Compound: OCCN(CCO)CCCNc1cc2c(Nc3cccc(Br)c3)ncnc2cn1

IC50 [1]: 449 nM
solubility [2]: 38 mM (≈ 14.8 mg/mL)
IC50 [3]: 0.27 nM
Compound: O=C(O)CCNc1cc2c(Nc3cccc(Br)c3)ncnc2cn1

IC50 [1]: 6.3 nM
solubility [2]: 15 mM (≈ 6.15 mg/mL)
IC50 [3]: 0.78 nM
Compound: Brc1cccc(Nc2ncnc3cnc(NCCc4c[nH]cn4)cc23)c1

solubility [2]: 44 mM (≈ 17.1 mg/mL)
IC50 [3]: 0.44 nM
Compound: CN(CC(=O)O)c1cc2c(Nc3cccc(Br)c3)ncnc2cn1
